{"source": "paper PMC10013843", "about": "(Molecular psychiatry, 2022)", "key": {"[1]": {"details": "after i.p. injection of antidepressant-relevant doses in mice; cited from earlier work"}, "rats [2]": {"system": "rats", "assay": "Intravenous self-administration", "format": "in vivo, rat", "procedure,_shortened": "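Male rats had jugular catheters placed under isoflurane and recovered 6–8 days. They were food-restricted (18–20 g/day) on a reverse 12-h cycle. For training (n = 14), rats self-administered test compound at 0.5 mg/kg/infusion IV, FR1 with 20-s timeout, for 16 days. For dose-response (n = 8/condition), unit doses of 0.125, 0.25, 0.5 or 1.0 mg/kg/infusion were given in randomized sequence, 1 h/day for 8 days. Read-out was infusions earned.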"}, "mice [3]": {"system": "mice", "assay": "Conditioned place preference", "format": "in vivo, mouse", "details": "male mice", "procedure,_shortened": "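Male C57BL/6J mice (20–25 g, n = 8/group) received saline or test compound (10, 30 or 65 mg/kg IP) before 15-min confinement to one side of a two-sided chamber (clear/white vs checkered/black). Vehicle was given before the opposite side on alternate days, counterbalanced across 6 conditioning days. A 20-min free-exploration pre-test came first, within 8 daily sessions. Infrared beams tracked time per side and distance travelled.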"}, "MOR (OPRM1)": {"target": "MOR (OPRM1) (Homo sapiens, UniProt P35372)", "sequence (P35372 whole entry)": "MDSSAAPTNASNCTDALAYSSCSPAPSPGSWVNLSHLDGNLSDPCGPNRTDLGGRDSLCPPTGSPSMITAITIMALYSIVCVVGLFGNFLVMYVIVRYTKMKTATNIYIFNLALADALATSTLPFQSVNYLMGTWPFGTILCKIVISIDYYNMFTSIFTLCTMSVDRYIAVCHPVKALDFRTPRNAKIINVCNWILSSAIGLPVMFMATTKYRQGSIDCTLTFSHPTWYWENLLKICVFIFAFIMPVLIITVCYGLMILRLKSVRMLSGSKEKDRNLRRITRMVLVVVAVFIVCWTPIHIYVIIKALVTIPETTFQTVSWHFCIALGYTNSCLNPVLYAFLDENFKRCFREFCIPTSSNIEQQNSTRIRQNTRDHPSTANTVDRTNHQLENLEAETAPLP", "assay": "cAMP BRET", "format": "cell-based", "details": "HEK-293 cells, up to a concentration of 1 mM", "procedure,_shortened": "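HEK-293 cells (DMEM, 10% FBS, 37°C/5% CO2) were PEI-transfected with 5 μg untagged MOR, KOR or DOR plus 5 μg CAMYEL cAMP biosensor and used 48 h later. Cells were suspended in DPBS with 100 μM metabisulfite and 5.5 mM glucose and kept 45 min in the dark. Forskolin (10 μM) was added for 5 min, then coelenterazine H (5 μM) for 5 min, then compound. BRET (535/475 nm) was read 5 min later, forskolin-only background subtracted, and expressed as % of each receptor's maximum. Triplicates; 3–6 experiments for EC50/Emax.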"}, "mGluR2": {"target": "mGluR2 (Homo sapiens, UniProt Q14416)", "sequence (Q14416 19-872)": "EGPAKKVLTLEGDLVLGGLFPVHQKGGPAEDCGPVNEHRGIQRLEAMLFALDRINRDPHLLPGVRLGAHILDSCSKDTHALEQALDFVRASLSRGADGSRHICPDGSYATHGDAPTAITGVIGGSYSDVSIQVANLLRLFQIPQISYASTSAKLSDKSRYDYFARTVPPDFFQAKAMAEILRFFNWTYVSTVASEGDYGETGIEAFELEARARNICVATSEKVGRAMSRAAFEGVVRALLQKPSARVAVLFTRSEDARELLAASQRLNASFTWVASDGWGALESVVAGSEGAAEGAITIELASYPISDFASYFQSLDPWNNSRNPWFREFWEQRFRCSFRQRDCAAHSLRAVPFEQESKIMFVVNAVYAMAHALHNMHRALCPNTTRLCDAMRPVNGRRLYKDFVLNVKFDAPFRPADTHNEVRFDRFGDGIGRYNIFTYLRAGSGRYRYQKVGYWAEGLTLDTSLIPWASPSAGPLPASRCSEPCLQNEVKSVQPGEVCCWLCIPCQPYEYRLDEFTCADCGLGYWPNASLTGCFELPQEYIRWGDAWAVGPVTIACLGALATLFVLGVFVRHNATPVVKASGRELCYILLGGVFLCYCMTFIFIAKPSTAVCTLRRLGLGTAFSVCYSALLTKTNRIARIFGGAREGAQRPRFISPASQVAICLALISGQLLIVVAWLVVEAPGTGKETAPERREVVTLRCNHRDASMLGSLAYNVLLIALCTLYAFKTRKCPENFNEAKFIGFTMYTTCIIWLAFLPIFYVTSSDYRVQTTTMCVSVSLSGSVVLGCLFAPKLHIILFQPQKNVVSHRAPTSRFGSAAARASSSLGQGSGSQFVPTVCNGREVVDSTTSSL", "assay": "[^3H]LY341495 competition binding, recombinant receptor membranes", "details": "membranes expressing human recombinant mGluR2"}, "[4]": {"target": "Neurokinin receptor (NK1) (Homo sapiens, UniProt P25103)", "sequence (P25103 whole entry)": "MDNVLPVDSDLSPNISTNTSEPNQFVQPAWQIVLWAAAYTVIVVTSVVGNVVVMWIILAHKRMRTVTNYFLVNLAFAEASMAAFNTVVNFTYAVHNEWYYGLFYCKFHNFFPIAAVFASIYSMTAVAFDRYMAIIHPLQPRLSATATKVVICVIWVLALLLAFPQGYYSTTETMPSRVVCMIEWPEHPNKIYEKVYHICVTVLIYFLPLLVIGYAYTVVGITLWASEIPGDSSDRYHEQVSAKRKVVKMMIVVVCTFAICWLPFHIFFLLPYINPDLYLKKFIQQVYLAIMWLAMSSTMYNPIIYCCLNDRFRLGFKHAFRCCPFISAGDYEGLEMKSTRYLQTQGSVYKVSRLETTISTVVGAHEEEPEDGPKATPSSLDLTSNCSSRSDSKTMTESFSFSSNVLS", "assay": "Receptor and enzyme competitive screen", "format": "binding", "details": "10 μM", "procedure,_shortened": "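In an outsourced panel, membranes from stable cell lines expressing each receptor or enzyme were incubated with the target's radioligand, with or without test compound at 100 nM or 10 μM. A reference compound ran concurrently, and a specific agonist or antagonist defined nonspecific binding. Bound ligand was collected by vacuum filtration through presoaked glass-fibre filters, washed with ice-cold buffer and counted by scintillation.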"}, "mGluR5": {"target": "mGluR5 (Homo sapiens, UniProt P41594)", "sequence (P41594 21-1212)": "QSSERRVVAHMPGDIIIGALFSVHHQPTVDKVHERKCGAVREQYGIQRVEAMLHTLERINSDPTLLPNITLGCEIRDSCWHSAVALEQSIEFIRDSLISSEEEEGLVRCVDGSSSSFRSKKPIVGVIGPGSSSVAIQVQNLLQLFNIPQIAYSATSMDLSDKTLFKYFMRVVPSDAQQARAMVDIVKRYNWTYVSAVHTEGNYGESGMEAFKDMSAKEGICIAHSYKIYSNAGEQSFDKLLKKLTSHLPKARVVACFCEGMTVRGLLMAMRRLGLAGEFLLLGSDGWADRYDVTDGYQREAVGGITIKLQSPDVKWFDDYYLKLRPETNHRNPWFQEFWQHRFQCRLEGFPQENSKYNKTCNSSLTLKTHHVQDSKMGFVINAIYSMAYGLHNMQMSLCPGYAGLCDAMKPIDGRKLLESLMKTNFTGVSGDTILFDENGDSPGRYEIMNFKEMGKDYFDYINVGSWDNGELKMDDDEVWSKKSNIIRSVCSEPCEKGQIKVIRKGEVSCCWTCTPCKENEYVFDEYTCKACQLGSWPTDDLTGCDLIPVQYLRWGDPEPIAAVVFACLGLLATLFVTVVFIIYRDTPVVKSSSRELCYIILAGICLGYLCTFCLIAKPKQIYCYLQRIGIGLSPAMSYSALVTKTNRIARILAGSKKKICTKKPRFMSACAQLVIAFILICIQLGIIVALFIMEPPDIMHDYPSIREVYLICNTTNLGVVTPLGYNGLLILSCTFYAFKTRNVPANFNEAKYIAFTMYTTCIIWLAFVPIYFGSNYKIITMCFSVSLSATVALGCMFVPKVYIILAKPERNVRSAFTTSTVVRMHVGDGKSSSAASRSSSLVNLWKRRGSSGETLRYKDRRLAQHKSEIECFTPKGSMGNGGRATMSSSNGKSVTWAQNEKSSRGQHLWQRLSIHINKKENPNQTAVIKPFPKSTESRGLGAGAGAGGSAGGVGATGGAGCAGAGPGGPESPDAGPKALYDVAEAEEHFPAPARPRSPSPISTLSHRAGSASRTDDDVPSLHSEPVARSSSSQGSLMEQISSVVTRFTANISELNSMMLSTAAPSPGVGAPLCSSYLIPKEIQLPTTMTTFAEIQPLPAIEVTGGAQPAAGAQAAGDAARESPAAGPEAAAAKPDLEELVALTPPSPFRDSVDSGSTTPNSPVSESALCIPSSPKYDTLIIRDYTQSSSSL", "assay": "mGluR functional assay", "format": "biochemical"}, ">30,000 proteins": {"system": ">30,000 proteins", "assay": "Collective screening and target deconvolution", "format": "binding"}, "NMDA receptors": {"system": "NMDA receptors", "assay": "[^3H]MK-801 competition binding, rat brain membranes"}, "rats [5]": {"system": "rats", "assay": "[^18F]-FDG PET brain metabolic mapping", "format": "in vivo, rat", "details": "10 mg/kg i.v. infusion in 40 min", "procedure,_shortened": "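Rats were handling- and arena-habituated and fasted 16 h. Awake in an open field, they received a continuous IV infusion of buffered saline (n = 4) or test compound (10 mg/kg over 40 min, n = 5). Ten min after infusion start, [18F]-FDG (13 MBq) was given IP. Rats were anesthetized 30 min later and brains PET-scanned. SUVR images used whole brain as reference, analysed voxel-wise and by atlas-based ROIs.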"}, "[^14C]-": {"assay": "[^14C]-", "format": "in vivo, rat", "details": "for % of the total radioactivity exposure through 72 hours: plasma; for plasma exposure AUC 0–72h: [^14C]-(2R,6R)-HNK 10 mg/kg i.v.", "procedure,_shortened": "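Male and female rats received a single bolus IV dose of 14C-labelled test compound (10 mg/kg). Blood and plasma radioactivity was followed from 15 min to 120 h in males and to 72 h in females. […] Whole-body autoradiograms were taken at 30 min and 4 h.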"}, "mice [6]": {"system": "mice", "assay": "Open-field locomotor activity", "format": "in vivo, mouse", "details": "male mice; single 10, 30, 65 mg/kg IP"}, "NMDAR": {"system": "NMDAR", "details": "cited from earlier work"}, "opioid receptors": {"system": "opioid receptors", "details": "not tested experimentally; cited from earlier work"}, "[7]": {"target": "estrogen receptor alpha (ERα) (Homo sapiens, UniProt P03372)", "sequence (P03372 whole entry)": "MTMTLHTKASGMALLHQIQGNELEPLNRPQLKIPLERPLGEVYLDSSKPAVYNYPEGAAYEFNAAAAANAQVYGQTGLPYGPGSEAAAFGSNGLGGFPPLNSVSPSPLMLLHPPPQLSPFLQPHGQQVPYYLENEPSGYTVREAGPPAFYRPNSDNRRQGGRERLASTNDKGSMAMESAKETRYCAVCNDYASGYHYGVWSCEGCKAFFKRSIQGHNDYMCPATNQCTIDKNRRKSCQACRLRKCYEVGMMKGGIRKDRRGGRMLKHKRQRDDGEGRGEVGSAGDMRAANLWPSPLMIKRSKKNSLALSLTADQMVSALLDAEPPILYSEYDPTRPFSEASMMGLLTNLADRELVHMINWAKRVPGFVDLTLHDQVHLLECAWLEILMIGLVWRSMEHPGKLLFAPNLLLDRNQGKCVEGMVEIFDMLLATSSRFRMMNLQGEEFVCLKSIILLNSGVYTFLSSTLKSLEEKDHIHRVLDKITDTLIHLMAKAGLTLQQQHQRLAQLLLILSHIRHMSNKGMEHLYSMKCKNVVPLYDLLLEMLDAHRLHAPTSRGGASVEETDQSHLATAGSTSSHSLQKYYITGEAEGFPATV", "assay": "Screening and target deconvolution experiments", "format": "binding"}, "rats [8]": {"system": "rats", "assay": "Heroin self-administration and substitution", "format": "in vivo, rat", "details": "0.5 mg/kg/inf IV"}, "mGluR2/3": {"system": "mGluR2/3", "assay": "mGluR functional assay", "format": "biochemical"}}, "data": [{"molecule": "N[C@@]1(c2ccccc2Cl)CCC[C@@H](O)C1=O", "note": "[(2R,6R)-HNK, (2R,6R)-hydroxynorketamine]", "values": [{"measurement": "maximum extracellular concentration in the hippocampus", "setting": "[1]", "value": "~ 8 μM"}, {"measurement": "self-administration training", "setting": "rats [2]; male rats, 0.5 mg/kg/inf IV, FR1, 20-s timeout, 16 days", "value": "not a reliable reinforcer"}, {"measurement": "self-administration dose-response", "setting": "rats [2]; rats, unit doses 0.125, 0.25, or 1 mg/kg/inf", "value": "did not respond"}, {"measurement": "locomotor activity, repeated administration", "setting": "mice [3]; 10, 30, 65 mg/kg IP, CPP conditioning sessions", "value": "did not produce any changes in locomotor activity"}, {"measurement": "conditioned place preference", "setting": "mice [3]; repeated 10, 30, 65 mg/kg IP", "value": "did not induce CPP"}, {"measurement": "locomotor sensitization", "setting": "mice [3]; repeated administration", "value": "did not induce sensitization"}, {"measurement": "cAMP response (inhibition of cAMP accumulation)", "setting": "MOR (OPRM1)", "value": "did not induce any cAMP response"}, {"measurement": "displacement of [^3H]LY341475", "setting": "mGluR2", "value": "failed to displace"}, {"measurement": "binding of Substance P to NK1 in screen", "setting": "[4]", "value": "increases binding of Substance P"}, {"measurement": "effect in functional assay at mGluR5", "setting": "mGluR5", "value": "no effects"}, {"measurement": "direct protein interactions, all screens together", "setting": ">30,000 proteins", "value": "failed to identify any (2R,6R)-HNK-protein interactions"}, {"measurement": "displacement of [^3H]MK-801 (NMDAR binding)", "setting": "NMDA receptors; concentrations up to 100 μM", "value": "no displacement"}, {"measurement": "displacement of [^3H]MK801 binding", "setting": "NMDA receptors; rat brain membranes", "value": "failed to displace"}, {"measurement": "metabolic activity in the PFC", "setting": "rats [5]", "value": "did not see any metabolic activity"}, {"measurement": "regional metabolic connectivity profile", "setting": "rats [5]", "value": "closely resembled the saline condition"}, {"measurement": "brain metabolic activity ([^18F]-FDG uptake), voxel-wise analysis", "setting": "rats [5]; insula, nucleus accumbens, globus pallidus, thalamus, cortices, cerebellum", "value": "mild but significant increase"}, {"measurement": "FDG uptake in the nucleus accumbens, ROI-based", "setting": "rats [5]; vs saline", "value": "~ 10 % increase"}, {"measurement": "% of the total radioactivity exposure through 72 hours", "setting": "[^14C]-; female rats", "value": 26.7, "unit": "%"}, {"measurement": "plasma exposure AUC 0–72h", "setting": "[^14C]-; female rats", "value": 7090, "unit": "ng eq·h/g"}, {"measurement": "% of the total radioactivity exposure through 72 hours", "setting": "[^14C]-; male rats", "value": 21.6, "unit": "%"}, {"measurement": "plasma exposure AUC 0–72h", "setting": "[^14C]-; male rats", "value": 5330, "unit": "ng eq·h/g"}, {"measurement": "locomotor activity, acute", "setting": "mice [6]", "value": "did not alter locomotor activity"}, {"measurement": "effect on NMDAR function", "setting": "NMDAR; 10 μM, cultured hippocampal neurons", "value": "no effect"}, {"measurement": "reduction in synaptic NMDAR currents", "setting": "NMDAR; 50 μM", "value": "~ 40%"}, {"measurement": "affinity for opioid receptors by computational modeling", "setting": "opioid receptors", "value": "high (i.e. in the nanomolar range) affinity"}, {"measurement": "interaction with ERα", "setting": "[7]", "value": "failed to interact"}, {"measurement": "pressing on first session after heroin substitution", "setting": "rats [8]", "value": "pressed significantly more"}, {"measurement": "self-administration on successive sessions after heroin substitution", "setting": "rats [8]", "value": "rapid extinction of self-administration"}, {"measurement": "functional responses at mGluR2/3", "setting": "mGluR2/3", "value": "did not affect"}]}]}
